Screening data (PubChem)
NS3 helicase inh: HCV NS3 helicase inhibition. inhibition, % at 10.9 µM. 0.56% of 290,000 active. NS3 helicase DNA unwinding, Cy5 molecular beacon fluorescence;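 active = inhibition above the mean of all tested compounds plus 3 SD, set per campaign, cut at about 35% in these data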;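 note: 0% = DMSO wells and 100% = thioflavine S control wells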
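System: Hepatitis C virus NS3 helicase domain fragment enzyme | Reagent: Annealed dual-labelled DNA beacon duplex, ATP-started | Compound dosing: 10.9 µM single point, 0.8% DMSO | Incubation: 1 h reaction at 25 °C, ATP-initiated | Technique: Cy5 fluorescence | Evaluation: Percent inhibition from t60/t0 fluorescence ratio | Benchmarks: Low DMSO, high thioflavine S at 110 µM | Replication: Singlicate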
core dimer inh: blocks dimerization of HCV core protein. TR-FRET GST/Flag-core106 dimerization, 1536-well. inhibition, % at 5 µM. 0.33% of 300,000 active. AID 1899;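 active = inhibition above the mean of all tested compounds plus 3 SD, set per screening campaign, cut at about 45% in these data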
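System – GST-tagged and Flag-tagged HCV core protein residues 1-106 · Repeats – one well for each compound · Technique – TR-FRET 671 and 617 nm emission · Doses – one concentration, 5 µM, in 0.5% DMSO · Times – 4 h, 22.5 °C incubation · Also added – Eu donor and XL665 acceptor anti-tag antibodies · Measure – percent inhibition of core106 dimerization signal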
rCAG binder: r(CAG) repeat RNA binding; inhibition, % at 3 µM; TO-PRO-1 dye displacement fluorescence; 1.3% of 370,000 active;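 active = inhibition above the plate cutoff, the mean of all test compounds on that plate plus 3 SD, cut at about 35% in these data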;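 note: 0% = DMSO alone and 100% = 100 µM mitoxantrone as full dye displacement; higher means more dye released from RNA so lower well fluorescence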
TAAR1 ag: agonists of human TAAR1 | 0.99% of 360,000 active | CHO RD-HGA16 TAAR1, Fluo-8 calcium fluorescence; vehicle wells 0%, saturating PEA agonist 100% | Q96RJ0 | activation, % at 3 µM;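 active = activation above the mean activation of all test compounds in the run plus 3 SD, cut at about 38% in these data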
Target sequence (Q96RJ0 whole entry, looked up): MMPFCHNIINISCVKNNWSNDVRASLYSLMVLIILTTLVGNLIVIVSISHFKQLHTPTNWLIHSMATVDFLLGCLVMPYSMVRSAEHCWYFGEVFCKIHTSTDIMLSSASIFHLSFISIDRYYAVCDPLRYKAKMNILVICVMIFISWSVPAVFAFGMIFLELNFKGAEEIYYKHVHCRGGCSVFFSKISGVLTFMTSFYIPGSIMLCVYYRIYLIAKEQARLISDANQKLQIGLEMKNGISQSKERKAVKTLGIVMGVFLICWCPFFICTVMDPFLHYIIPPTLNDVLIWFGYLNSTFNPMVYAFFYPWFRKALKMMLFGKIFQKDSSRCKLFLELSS
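System: CHO RD-HGA16 cells carrying human TAAR1 plus Gα16; Incubation: 17-24 h seeding, 75 min 37 °C dye, 30 min RT; Measured by: Fluo-8 fluorescence, 5 s baseline then 140 s kinetic read; Control set: DMSO and PEA EC100; Replication: single well for each compound.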
TAAR1 antag: antagonists of human TAAR1; Q96RJ0; CHO RD-HGA16 TAAR1, Fluo-8 calcium fluorescence, antagonist; inhibition, % at 3 µM; 1.5% of 360,000 active; AID 624466;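 active = inhibition above a per-plate cutoff, the mean inhibition of test compounds on that plate plus 3 SD, cut at about 49% in these data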;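 note: 0% = DMSO plus EC80 beta-PEA response and 100% = DMSO alone without agonist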
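System: RD-HGA16 CHO cells with stable hTAAR1 and Gα16 | Probe or stimulus: EC80 β-phenethylamine stimulus | Dosing: 3 µM, single point | Times: Dye loading 75 min at 37 °C, then 30 min room temperature | Measured by: Fluo-8 calcium-sensitive fluorescence | Read-out basis: % inhibition of agonist calcium response | Replicates: n of 1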
rCAG binder conf: r(CAG) RNA repeat binding, confirmation; shares compounds with rCAG binder; TO-PRO-1 dye displacement fluorescence; inhibition, % at 3 µM; 70% of 4,300 active; AID 652065;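 active = inhibition above a per-plate cutoff, the mean inhibition of sample wells plus 3 SD, cut at about 35% in these data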;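 note: loss of TO-PRO-1 fluorescence as compound displaces dye from 1x1 AA loop RNA; 0% = DMSO only wells and 100% = 100 µM mitoxantrone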
dCAG dye counter: DNA CAG dye complex inhibition counter-screen. shares compounds with rCAG binder. d(CAG) DNA oligo TO-PRO-1 dye displacement, fluorescence. inhibition, % at 3 µM. 94% of 4,300 active. AID 652068;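 active = inhibition above its plate's cutoff, the mean test-well inhibition plus 3 SD, cut at about 4.8% in these data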;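 note: 0% = DNA dye mix with DMSO and 100% = 100 µM mitoxantrone; hits displace the dye from DNA and so lower well fluorescence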
* = called active by the depositor; x = not tested or not shown. An excerpt weighted towards active compounds, which were near 3.7% of everything screened.

SMILES | NS3 helicase inh | core dimer inh | rCAG binder | TAAR1 ag | TAAR1 antag | rCAG binder conf | dCAG dye counter
CCC1CCC(C(=O)NNC(=O)c2cc(-c3ccco3)[nH]n2)CC1 (stereo not drawn) | 32 | 19 | 46* | 1 | -24 | 4 | 2
Cc1cc(Br)cn2c(Cc3ccccc3C(F)(F)F)c(-c3ccccc3)nc12 | x | x | 6 | -1 | -3 | x | x
CCOc1ccccc1Nc1nnc(SCC(=O)NC(Cc2c[nH]c3ccccc23)C(=O)O)s1 (stereo not drawn) | 26 | 10 | 39* | 1 | 15 | 33 | 10*
COC(=O)[C@@]12CCCCC3=C1N(CCC3)C(=O)[C@H]2CC(=O)NCc1cccs1 | x | x | 0 | x | x | x | x
O=C(NCCc1ccccc1)c1ccccc1Cl | 19 | -15 | -5 | 2 | -23 | x | x
Cc1nn(-c2ccccc2)c(C)c1/C=N/NC(=O)c1ccccc1NS(=O)(=O)c1cccs1 | 17 | 17 | 62* | 12 | 12 | 60* | 21*
Cn1nnnc1Sc1ncnc2scc(-c3ccc(Br)cc3)c12 | x | x | 5 | 6 | 14 | x | x
COc1ccc(-n2c(SCC(=O)Nc3ccc(Cl)cc3)nc(O)c(Cc3ccccc3)c2=O)cc1 | -12 | 13 | 62* | 0 | -16 | 54* | 20*
CCc1ccc(S(=O)(=O)Nc2ccc(-c3nc4cccnc4s3)cc2)s1 | -8 | 2 | 57* | 0 | 20 | 58* | 22*
O=C(CN1C(=O)/C(=C/c2ccco2)SC1=S)Nc1ccc(C(=O)O)c(O)c1 | 27 | -3 | 93* | -1 | -12 | 85* | 53*
O=C(NC1CCCCN(Cc2cccc(Cl)c2)C1=O)c1cccc(F)c1 (stereo not drawn) | x | x | 0 | x | x | x | x
COc1ccc(CC(N)c2csc(Nc3ccccn3)n2)cc1 (stereo not drawn) | x | x | 7 | 25 | 7 | x | x
Nc1cc2c(cc1[N+](=O)[O-])-c1ccccc1C2=NO | x | x | 44* | 14 | 14 | 30 | 24*
CC(C)(C)OC(=O)[C@H](Cc1ccccc1)NC(=O)c1nc[nH]c1C(=O)N1CCN(C(=O)OC(C)(C)C)CC1 | -15 | 11 | -11 | 14 | 27 | x | x
COC(=O)C1=C(C)N(Cc2cccc(C(F)(F)F)c2)C(=NCc2ccc(C(F)(F)F)cc2)NC1c1ccccc1C(F)(F)F (stereo not drawn) | x | x | 2 | 1 | -17 | x | x
CCOc1ccc(CN2CCNC(=O)C2CC(=O)NCCc2ccccn2)cc1 (stereo not drawn) | 1 | -2 | -1 | 16 | 9 | x | x
Cc1ccc(-c2csc(NC(=S)NC(=O)/C=C/c3ccco3)n2)cc1 | 18 | 16 | 38* | 12 | 12 | 22 | 11*
CC(C)N1C(=O)S/C(=C\c2ccc(-c3ccc(Cl)c(C(=O)O)c3)o2)C1=O | 24 | 9 | 51* | 0 | -15 | 47* | 16*
O=C(CC(CC(=O)c1ccc(Cl)cc1)c1ccccc1C(=O)O)c1ccc(Cl)cc1 | 30 | 10 | 42* | -2 | 2 | 54* | 13*
Cc1[nH]c(=O)nc(SCc2ccc(Cl)c(Cl)c2)c1C#N | 6 | -2 | 38* | 2 | -31 | 30 | 7.2*
O=C1Nc2ccc(Br)cc2/C1=C/C(=O)c1ccc2c(c1)OCO2 | -8 | 13 | 44* | -1 | 9 | 26 | 14*
C=CCN(C(=O)[C@@H](C)[C@@H](O)c1ccc(C(C)=O)cc1)c1ccccc1 | x | x | 3 | x | x | x | x
C(=NN=C1c2ccccc2-c2ccccc21)c1c[nH]c2ccccc12 | x | x | 35* | 1 | 6 | 39* | 20*
Cc1ccc(CCNC(=O)C2CCN(S(=O)(=O)c3ccc4nc5c(c(C(=O)O)c4c3)CCCC5)CC2)cc1 | 7 | 19 | 50* | 3 | -17 | 32 | 9.0*
Cc1nc(N2CCN(C)CC2)c2sc(=S)n(-c3ccccc3)c2n1 | 2 | 3 | -6 | -1 | 0 | x | x
SMILES | NS3 helicase inh | core dimer inh | rCAG binder | TAAR1 ag | TAAR1 antag | rCAG binder conf | dCAG dye counter
CC(C)(C)c1ccc2c(c1)OC(C(=O)N/N=C\c1ccc(-c3cccc(C(=O)O)c3)o1)CO2 (stereo not drawn) | 23 | 19 | 41* | -2 | 28 | 77* | 43*
CC(C)c1ccc(OCC(=O)Nc2cccc(C(=O)Nc3ccccc3C(=O)O)c2)cc1 | -9 | 17 | 82* | 2 | -4 | 88* | 63*
COc1ccc2[nH]c3c(c2c1)CCN[C@]31C(=O)N(C)c2ccccc21 | x | x | 2 | x | x | x | x
Oc1ccc(/C=N/N(c2ccccc2)c2ccccc2)c(O)c1O | 24 | 52* | 43* | -3 | 14 | 52* | 28*
CC(CCc1ccccc1)NC(=O)COC(=O)c1cc(NS(=O)(=O)c2ccc(Cl)c([N+](=O)[O-])c2)ccc1O (stereo not drawn) | -3 | 6 | 46* | 9 | 20 | 43* | 12*
O=C(NCCc1c[nH]c2ccccc12)OCc1cn(Cc2cc(F)ccc2F)nn1 | x | x | 4 | x | x | x | x
COc1cc(NC(=O)c2ccnc(N)c2)cc(C(=O)Nc2cccc(C(F)(F)F)c2)c1 | x | 11 | 5 | 11 | 30 | x | x
COC(=O)c1ccc(/C=C/C(=O)OCC(=O)NCc2cccs2)cc1 | x | x | 0 | 3 | 11 | x | x
O=c1cc(Nc2ccc3c(c2)OCCO3)[nH]c(=O)n1-c1ccc(Br)cc1 | -2 | 4 | 14 | 26 | -5 | x | x
CCOC(=O)Cc1cc(=O)n(-c2nc3ccccc3s2)[nH]1 | 36 | 10 | 73* | 4 | -5 | 34 | 12*
CCOc1cc(-c2c(C#N)c(=O)[nH]c3c2c(C)nn3-c2ccc(F)cc2)ccc1O | 20 | 15 | 48* | 3 | -4 | 27 | 6.6*
COc1cccc(CNC(=O)[C@H]2CCCN2C(=O)[C@H]2CCCN2C(=O)c2ccc(F)cc2F)c1 | x | x | 1 | 1 | -16 | x | x
O=C(O)c1ccc(NC2=C/C(=N/S(=O)(=O)c3cccs3)c3ccccc3C2=O)cc1 | x | x | 17 | 2 | 19 | x | x
O=C(c1c(O)cc(O)cc1O)C1c2c(cc(O)c3c2O[C@H](c2ccc(O)cc2)[C@@H](O)C3)OC1c1ccc(O)cc1 (stereo partly drawn) | x | x | 37* | 4 | -12 | 45* | 16*
COC(=O)[C@]12C[C@H](CC(=O)NCCC(C)C)C(=O)N(Cc3ccco3)C1=C[C@H](C(C)C)O[C@@H]2C1CC1 | x | x | -1 | x | x | x | x
Cc1cc(Nc2cccc(C(F)(F)F)c2)cc(=O)n1-c1cccc(C(F)(F)F)c1 | x | x | 1 | 0 | -7 | x | x
CC(C)n1c(O)c(N=Nc2ccc(Cl)c(C(=O)O)c2)c2ccccc21 | 18 | -1 | 38* | 4 | -9 | 36* | 9.0*
COc1ccc(C2=Nn3c(nnc3C3CCCCC3)SC2)cc1 | x | x | -2 | x | x | x | x
